# Laboratory results published in PubChem BioAssay.
# Active and inactive are the calls of the source.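 Rule for the calls, unless noted: active = visually confirmed hit in the image check and inhibition above 20%; inconclusive = visually confirmed hit but inhibition not above 20%; inactive = no visual hit in the image check.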
# Key:
# [1] = inhibitors of TNFa-induced NFkB p65 translocation, primary screen, imaging, HUVEC, MLSMR starter and 10KST1 sets (AID 438;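 active = inhibition above 20% together with a positive visual image hit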;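 note: compound added about 3h40 before a 20 min TNFalpha stimulation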;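 for inhibition: signal is the nuclear over cytoplasmic p65 intensity ratio per well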); conditions: HUVEC TNFa-induced p65 nuclear translocation; cell count: measured here: nuclei count (cytotoxicity indicator), at 2.08 µM; inhibition: at 2 µM, stronger effect = higher value, 0% TNFa-plus-vehicle, 100% no-TNFa wells
# [2] = reduction of polyQ htt aggregates in cells – imaging, exon1htt(103Q)mCFP cells, high-content imaging, primary screen (AID 483;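 active = visual image review flags a hit and inhibition of aggregation exceeds 20%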;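 note: compound exposure lasted 3 days before fixation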;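 for nuclei count: percent of the per-plate median nuclei count of sample wells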); conditions: exon1htt(103Q)mCFP cell line, aggregate imaging, at 2 µM; inhibition of aggregation: stronger effect = higher value; nuclei count: measured here: cell count, toxicity
# [3] = endothelial E-selectin expression blockers – imaging, HUVEC, immunofluorescence, MLSMR starter and 10KST1 sets, primary screen (AID 487); conditions: HUVEC TNFalpha-induced E-selectin immunofluorescence imaging, at 2 µM; inhibition: stronger effect = higher value; nuclei count: measured here: cell number, toxicity;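 for inhibition: signal is fraction of cell area covered by stained E-selectin grains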;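 for nuclei count: 100% = median nuclei count of all wells on the same plate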
# [4] = target: Voltage-gated potassium channel subunit beta-2 (Rattus norvegicus) (UniProt P62483); assay: inhibitors of rat Kvbeta2 reductase activity – biochemical, NADPH fluorescence, primary screen (AID 622;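 active = fluorescence slope higher than the sample average by over 3 SD, cut at about -0.22 in these data, passing the limit was not always enough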;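 note: slope of raw intensity against log time taken from 70 to 1610 s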); conditions: recombinant KvBeta, 4-cyanobenzaldehyde reduction, at 10 µM, stronger effect = higher value
# [5] = target: Voltage-gated potassium channel subunit beta-2 (Rattus norvegicus) (UniProt P62483); assay: enhancers of rat Kvbeta2 NADPH turnover – biochemical, NADPH fluorescence, primary screen (AID 623;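 active = NADPH fluorescence slope more negative than the mean of all samples by about 3 SD, 99.7% confidence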;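 note: fluorescence intensity change per second fitted from 20 to 320 s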); conditions: Recombinant KvBeta, NADPH fluorescence decrease slope, 10 min; at 10 µM; stronger effect = lower value
# [6] = target: Muscarinic acetylcholine receptor M4 (Homo sapiens) (UniProt P08173); assay: M4-linked GIRK flux change, two-sided – cell-based, HEK293 M4/GIRK, thallium flux, BTC-AM, M4 allosteric agonist project, primary screen (AID 625;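 active = fluorescence slope after compound addition differing from the mean of all tested samples at 99.7% confidence, mostly higher but some lower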;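 note: thallium influx through GIRK channels coupled to M4 in HEK293 cells with BTC-AM dye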); conditions: at 10 µM, actives lie on both sides
# Method in brief: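 Material: M4/GIRK1/GIRK2 stable HEK293 cell line. Medium: pH 7.3 thallium assay buffer. Dosing: single compound concentration, 10 µM final. Schedule: 1 h dye loading, 2 min kinetic read. Measured by: kinetic fluorescence with BTC-AM dye. Read-out: post-addition slope, 15–24 s, of baseline-normalized fluorescence. Benchmarks: carbachol and DMSO controls.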
# [7] = blockers of RIG-like receptor reporter activation – cell-based, Sendai virus stimulus, luciferase, 10K MLSCN set, TLR/RLR signaling modifier project, primary screen (AID 602276;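 active = inhibition at or above 50% at 10 µM; inactive = inhibition below 50%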;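 note: firefly luciferase from ISG56 promoter only with Renilla not read in this screen; 0% = Sendai virus plus DMSO and 100% = medium plus DMSO without virus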); conditions: HEK293 RL24 IRF3 luciferase reporter, at 10 µM, stronger effect = higher value
# [8] = TLR3 IRF3 reporter activation blockers – cell-based, poly I:C stimulus, luciferase, 10K MLSCN set, primary screen (AID 602277;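 active = inhibition of the reporter signal at or above 50%; inactive = inhibition below 50%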); conditions: HEK293-TLR3 RL24 IRF3 luciferase reporter, at 10 µM, stronger effect = higher value
# Sequence of Voltage-gated potassium channel subunit beta-2 (Rattus norvegicus) (P62483 whole entry, looked up): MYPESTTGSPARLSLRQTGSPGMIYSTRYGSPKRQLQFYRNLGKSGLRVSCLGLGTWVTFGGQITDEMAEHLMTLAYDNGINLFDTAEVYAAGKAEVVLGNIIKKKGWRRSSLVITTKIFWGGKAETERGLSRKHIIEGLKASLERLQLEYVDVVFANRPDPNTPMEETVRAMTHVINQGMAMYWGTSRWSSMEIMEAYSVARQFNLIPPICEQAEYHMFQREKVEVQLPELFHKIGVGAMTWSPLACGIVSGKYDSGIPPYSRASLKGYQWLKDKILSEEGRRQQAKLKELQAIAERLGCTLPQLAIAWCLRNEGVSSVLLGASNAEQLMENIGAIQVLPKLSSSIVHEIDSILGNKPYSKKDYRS
# Sequence of Muscarinic acetylcholine receptor M4 (Homo sapiens) (P08173 whole entry, looked up): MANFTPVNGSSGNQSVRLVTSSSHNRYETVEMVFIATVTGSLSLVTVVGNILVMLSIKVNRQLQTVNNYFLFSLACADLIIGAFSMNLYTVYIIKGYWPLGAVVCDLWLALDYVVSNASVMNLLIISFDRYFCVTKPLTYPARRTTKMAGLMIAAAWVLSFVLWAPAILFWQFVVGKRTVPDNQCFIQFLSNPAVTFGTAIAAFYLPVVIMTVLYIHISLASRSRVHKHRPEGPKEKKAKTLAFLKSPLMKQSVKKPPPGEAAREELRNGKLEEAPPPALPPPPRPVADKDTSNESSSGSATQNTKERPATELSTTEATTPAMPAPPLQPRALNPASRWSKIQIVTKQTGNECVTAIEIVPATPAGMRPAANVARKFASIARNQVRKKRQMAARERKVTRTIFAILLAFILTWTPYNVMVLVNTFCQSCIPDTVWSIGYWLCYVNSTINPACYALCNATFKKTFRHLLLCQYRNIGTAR
SMILES,cell count [1],inhibition [1],inhibition of aggregation [2],nuclei count [2],inhibition [3],nuclei count [3],fluorescence slope [4],NADPH fluorescence slope [5],fluorescence slope [6],inhibition [7],inhibition [8]
C=CCn1c(=O)/c(=C/c2ccc(O)cc2)s/c1=C(/C#N)c1nnc2n1CCCCC2,483,-0.5% (inactive),11.1% (inactive),112%,-5.3% (inactive),116%,-0.332 (inactive),-4.5e-05 (inactive),0.00728 (inactive),17.7% (inactive),-30% (inactive)
O=C(Cc1ccc(Br)cc1)N1CCCCCC1,358,-0.2% (inactive),1.7% (inactive),99.5%,-68.6% (inactive),99.7%,-0.657 (inactive),1.8e-05 (inactive),0.00369 (inactive),-33.9% (inactive),-69.5% (inactive)
CC(C)c1ccc(-c2nc(N3CCCCC3)[nH]c(=O)c2C#N)cc1,459,-4.5% (inactive),-12% (inactive),102%,-48.9% (inactive),107%,-0.478 (inactive),-3.9e-06 (inactive),0.00632 (inactive),-5% (inactive),-1.05% (inactive)
Cc1ccc(S(=O)(=O)N(C)Cc2cc3ccccc3[nH]c2=O)cc1,544,-5% (inactive),12.8% (inactive),99.8%,29.4% (inactive),104%,-0.52 (inactive),-0.000101 (inactive),0.00517 (inactive),8.78% (inactive),70.5% (active)
O=C(NCCN1CCOCC1)c1csc2c1CCCC2,643,-24.5% (inactive),22.6% (inactive),109%,-109% (inactive),116%,-0.257 (inactive),-1.1e-05 (inactive),0.0063 (inactive),12.1% (inactive),2.09% (inactive)
COC(=O)Cn1c2c(c3cc(C)ccc31)CCCC2,640,-9.9% (inactive),23.1% (inactive),91.1%,-28.6% (inactive),111%,-0.523 (inactive),-0.000167 (inactive),0.00431 (inactive),18.4% (inactive),21.6% (inactive)
CN(C)c1nc(N)nc(CSc2nnnn2-c2cccc3ccccc23)n1,627,-10.4% (inactive),27.3% (inactive),71.9%,-69.3% (inactive),103%,-0.463 (inactive),-3.9e-05 (inactive),0.00537 (inactive),18.6% (inactive),14.8% (inactive)
COc1ccc(N2CCN(C(c3cccc(OC)c3OC)c3nnnn3C3CCCC3)CC2)cc1 (stereo not drawn),709,20% (inactive),-7.2% (inactive),96.3%,36.9% (inactive),76.2%,-0.508 (inactive),9.8e-05 (inactive),0.00439 (inactive),-1.29% (inactive),21.9% (inactive)
COc1cccc(-n2c(SCC(=O)OC(C)C)nnc2-c2cccnc2)c1,402,-3.3% (inactive),-5.3% (inactive),96.8%,-29.7% (inactive),113%,-0.459 (inactive),-4.2e-05 (inactive),0.00575 (inactive),9.67% (inactive),13.7% (inactive)
Cc1oc(-c2ccccc2)cc1C(N)=O,248,0% (inactive),-1.4% (inactive),66.5%,18.6% (inactive),97.7%,-0.548 (inactive),-1.8e-05 (inactive),0.0055 (inactive),15.1% (inactive),3.48% (inactive)
O=C(O)c1ccc(-n2nnnc2Oc2ccccc2C(=O)N2CCOCC2)cc1,478,-20.3% (inactive),-2.2% (inactive),53.4%,2.2% (inactive),89.9%,-0.482 (inactive),-1.8e-05 (inactive),0.0048 (inactive),21% (inactive),12.5% (inactive)
O=C(N1CCCCCC1)N1CCN(C(=O)N2CCOCC2)CC1,437,-13.3% (inactive),7.7% (inactive),99.6%,-24.8% (inactive),134%,-0.563 (inactive),-1.7e-05 (inactive),0.00574 (inactive),3.08% (inactive),-6.18% (inactive)
COc1ccc(OC)c(NC(=O)c2cn(C)c(=O)c3cc(OC)c(OC)cc23)c1,782,-20.3% (inactive),1.3% (inactive),97.7%,10.9% (inactive),119%,-0.307 (inactive),-1.5e-05 (inactive),0.00686 (inactive),-16.7% (inactive),-26.6% (inactive)
O=C(c1cnsn1)N1CCN(c2ccccn2)CC1,277,9.3% (inactive),4% (inactive),82.9%,1.4% (inactive),95.4%,-0.45 (inactive),-2.9e-05 (inactive),0.00527 (inactive),4.49% (inactive),-0.785% (inactive)
O=C1CCC(=O)N1OCCCCOc1ccccc1,692,3.7% (inactive),-1.2% (inactive),105%,7.8% (inactive),106%,-0.421 (inactive),3.2e-05 (inactive),0.00701 (inactive),15.8% (inactive),18% (inactive)
CCn1c(Cc2ccc(OC)cc2)nnc1SCC(=O)Nc1cccc(C(=O)OC)c1,433,6% (inactive),0.9% (inactive),110%,-29.7% (inactive),107%,-0.469 (inactive),-1.6e-05 (inactive),0.00613 (inactive),12.3% (inactive),8.51% (inactive)
Cc1ccc(CSc2nc3c(c(=O)[nH]2)C(c2ccncc2)C2=C(CCCC2=O)N3)cc1 (stereo not drawn),518,-16.7% (inactive),3.6% (inactive),79.3%,-14.5% (inactive),87.2%,-0.457 (inactive),-3.5e-05 (inactive),0.00543 (inactive),21.7% (inactive),15.5% (inactive)
Cc1ccccc1C(=O)N1CCC(C(=O)Nc2ccc(S(=O)(=O)N3CCCC3)cc2)CC1,186,6.1% (inactive),-11% (inactive),105%,12.2% (inactive),97.5%,-0.566 (inactive),-3.8e-05 (inactive),0.0067 (inactive),8.84% (inactive),16.9% (inactive)
CCCCN(C)Cc1c(C)[nH]c2c(Cl)cccc2c1=O,326,-0.2% (inactive),0.9% (inactive),92.1%,-38.6% (inactive),92.3%,-0.434 (inactive),3.3e-05 (inactive),0.00844 (inactive),7.84% (inactive),23.5% (inactive)
Cn1c(=O)c(-c2ccccc2)nn2c3ccccc3nc12,704,-35.3% (inactive),22.1% (inactive),96.1%,-79.5% (inactive),113%,-0.19 (inactive),4.4e-07 (inactive),0.00522 (inactive),13.7% (inactive),17.5% (inactive)
Cc1ncoc1C(=O)Nc1cccc(Cl)c1C,540,-14.2% (inactive),52.7% (active),56.4%,-38.5% (inactive),116%,-0.302 (inactive),8.7e-06 (inactive),0.00599 (inactive),-22.6% (inactive),-46.1% (inactive)
CC1C(c2ccccc2)N(C)CCC12NC(=O)NC2=O (stereo not drawn),315,-0.8% (inactive),-12.3% (inactive),108%,-43% (inactive),135%,-0.397 (inactive),6.4e-05 (inactive),0.00604 (inactive),-0.144% (inactive),3.49% (inactive)
O=C1CNCc2[nH]c3ccccc3c2N1c1ccccc1,377,3.9% (inactive),9.4% (inactive),104%,-124% (inactive),118%,-0.509 (inactive),-3.5e-05 (inactive),0.00541 (inactive),17.2% (inactive),17.9% (inactive)
Cc1nn(-c2ccc(F)cc2)c2nc(N)c(C#N)c(-c3cccs3)c12,483,5.7% (inactive),3% (inactive),81.1%,-126% (inactive),160%,-0.437 (inactive),-1.4e-05 (inactive),0.00193 (inactive),12.4% (inactive),20.7% (inactive)
CN(Cc1nc(-c2ccncc2)no1)S(=O)(=O)c1ccc(Br)cc1,492,-9.3% (inactive),-5.7% (inactive),108%,-56.8% (inactive),194%,-0.589 (inactive),-3.3e-05 (inactive),0.01 (inactive),4.91% (inactive),-6.05% (inactive)
O=C(O)c1[nH]nc2c1COc1ccccc1-2,308,13.1% (inactive),-9.9% (inactive),97%,14.8% (inactive),102%,-0.551 (inactive),-0.000118 (inactive),0.00437 (inactive),14.5% (inactive),22.3% (inactive)
Cc1ccc(Nc2nc(CSc3nnnn3C)cs2)cc1,549,-15.4% (inactive),3.7% (inactive),79.2%,5.9% (inactive),109%,-0.458 (inactive),-0.000383 (inactive),0.00561 (inactive),-54.9% (inactive),98.7% (active)
COc1ccc2c(c1)c1c(n2C(C)=O)C(OC(C)=O)=NCC1,904,-1.4% (inactive),-12.8% (inactive),101%,-98.4% (inactive),128%,-0.166 (active),-2.6e-05 (inactive),0.00438 (inactive),13.2% (inactive),-6.44% (inactive)
